According to ChEMBL document CHEMBL3397004, “Furan-based acetylating agent for the chemical modification of proteins” (Bioorg Med Chem, 2015):
Activity calls are given as the source filed them. No cut-off for these calls is given here.

What was measured:
[1] = target: Cytochrome c (Bos taurus) (UniProt P62894); experiment: Induction of chemical modification in bovine heart cytochrome c in phosphate buffer assessed as appearance of new peak at 413 nm at 2 mM at pH 7.4 after overnight incubation by UV-vis spectrophotometry
Procedure, shortened: (§1)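 Cytochrome c (50 µM) incubated overnight at 37 °C, pH 7.4, with 2 mM BAMF or 2 mM aspirin in phosphate buffer. UV–vis spectra recorded about 350–600 nm (Soret and Q-band region) and compared with native protein.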

[2] = target: Cytochrome c (Bos taurus) (UniProt P62894); experiment: Induction of chemical modification in bovine heart cytochrome c assessed as denaturation temperature at 0.3 mM by UV-vis spectrophotometry (Tm = 56.5 +/- 0.1 degC)
[3] = target: Cytochrome c (Bos taurus) (UniProt P62894); experiment: Induction of chemical modification in bovine heart cytochrome c in phosphate buffer assessed as adduct formation at heme center at 2 mM at pH 7.4 after 1 hr by UV-vis spectrophotometry
Procedure, shortened: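 Cytochrome c treated with 2 mM acetylating agent in phosphate buffer pH 7.4. Heme redox/reduction kinetics followed by absorbance at 550 nm over 1 h, with aspirin at 2 mM as the reference acetylating agent.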

[4] = target: Cytochrome c (Bos taurus) (UniProt P62894); experiment: Induction of chemical modification in bovine heart cytochrome c assessed as additional peaks at 1.2 mM at pH 7.4 by ESI-MS spectroscopic technique
[5] = target: Cytochrome c (Bos taurus) (UniProt P62894); experiment: Induction of chemical modification in bovine heart cytochrome c tertiary structure in phosphate buffer assessed as intact band at 695 nm at pH 7.4 after overnight incubation by UV-vis spectrophotometry
Procedure, shortened: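 Cytochrome c modified overnight at 37 °C in 50 mM phosphate pH 7.4 with BAMF. UV–vis absorbance scanned 600–800 nm to monitor the 695 nm Met-80–heme ligand band, compared with native protein.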

[6] = target: Cytochrome c (Bos taurus) (UniProt P62894); experiment: Induction of chemical modification in bovine heart cytochrome c tertiary structure assessed as effect on adduct formation at 0.3 to 1.2 mM by circular dichroism analysis
[7] = target: Lysozyme C (Gallus gallus) (UniProt P00698); experiment: Induction of chemical modification in chicken egg white lysozyme assessed as effect on enzyme activity at 0.3 to 1.2 mM by UV-vis spectrophotometry
Procedure, shortened: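 Lysozyme (50 µM) modified overnight at 37 °C with 0.3, 0.6, 0.9 or 1.2 mM BAMF in 50 mM phosphate pH 7.4. Hydrolytic activity read turbidimetrically as the fall in A450 of a bacterial cell suspension over 1500 s. Specific activity plotted against BAMF concentration.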

[8] = target: Cytochrome c (Bos taurus) (UniProt P62894); experiment: Induction of chemical modification in bovine heart cytochrome c in phosphate buffer assessed as disappearance of peak at 530 nm and appearance of new peaks at 522 and 551 nm at pH 7.4 after overnight incubation by UV-vis spectrophotometry; procedure, shortened: as §1
[9] = target: Cytochrome c (Bos taurus) (UniProt P62894); experiment: Induction of chemical modification in bovine heart cytochrome c assessed as denaturation temperature at 0.9 mM by UV-vis spectrophotometry (Tm = 56.5 +/- 0.1 degC)
[10] = target: Cytochrome c (Bos taurus) (UniProt P62894); experiment: Induction of chemical modification in bovine heart cytochrome c assessed as denaturation temperature at 0.6 mM by UV-vis spectrophotometry (Tm = 56.5 +/- 0.1 degC)
[11] = target: Cytochrome c (Bos taurus) (UniProt P62894); experiment: Induction of chemical modification in bovine heart cytochrome c assessed as change in negative peaks of at 282 nm and 289 nm of tyrosyl side chains at 0.3 to 1.2 mM by circular dichroism analysis
[12] = target: Cytochrome c (Bos taurus) (UniProt P62894); experiment: Induction of chemical modification in bovine heart cytochrome c assessed as exposure of hydrophobic core at 0.3 to 1.2 mM by ANS staining-based fluorescence assay
Procedure, shortened: (§2)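 Proteins (50 µM) modified overnight at 37 °C with BAMF (0.3–1.2 mM) in 50 mM phosphate pH 7.4, then measured at 5 µM. ANS was used at 16-fold over protein. Excitation 360 nm, emission 400–600 nm, slits 10 nm, 3 mm quartz cell. Blanks subtracted, each spectrum at least three times.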

[13] = target: Cytochrome c (Bos taurus) (UniProt P62894); experiment: Induction of chemical modification in bovine heart cytochrome c assessed as denaturation temperature at 1.2 mM by UV-vis spectrophotometry (Tm = 56.5 +/- 0.1 degC)
[14] = target: Lysozyme C (Gallus gallus) (UniProt P00698); experiment: Induction of chemical modification in chicken egg white lysozyme tertiary structure assessed as effect on adduct formation at 0.3 to 1.2 mM by circular dichroism analysis
[15] = target: Cytochrome c (Bos taurus) (UniProt P62894); experiment: Induction of chemical modification in bovine heart cytochrome c in phosphate buffer assessed as appearance of new peak at 414 nm at 2 mM at pH 7.4 after overnight incubation by UV-vis spectrophotometry; procedure, shortened: as §1
[16] = target: Lysozyme C (Gallus gallus) (UniProt P00698); experiment: Induction of chemical modification in chicken egg white lysozyme assessed as exposure of hydrophobic core at 0.3 to 1.2 mM by ANS staining-based fluorescence assay; procedure, shortened: as §2

Sequence of Cytochrome c (Bos taurus) (P62894 whole entry): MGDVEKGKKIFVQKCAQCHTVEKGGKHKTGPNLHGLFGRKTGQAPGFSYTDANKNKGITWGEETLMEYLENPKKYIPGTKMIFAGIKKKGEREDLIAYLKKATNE
Sequence of Lysozyme C (Gallus gallus) (P00698 whole entry): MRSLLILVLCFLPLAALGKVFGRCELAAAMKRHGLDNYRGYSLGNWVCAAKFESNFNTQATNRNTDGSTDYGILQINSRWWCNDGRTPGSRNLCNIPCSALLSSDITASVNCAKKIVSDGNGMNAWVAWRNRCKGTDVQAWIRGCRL

For `CC(=O)Oc1ccccc1C(=O)O`, the Activity [1] was “Active”.

In the case of `CC(=O)OCc1ccc(COC(C)=O)o1`, the Tm [2] is reported as 54.8 °C, the Activity [3] is reported as “Active” and the Activity [4] is reported as “Active”. The Activity [5] was “inactive”, the Activity [6] was “inactive” and the Activity [7] was “inactive”. For the same molecule, the Activity [8] was “Active”, the Tm [9] was 53.8 °C and the Tm [10] was 54.7 °C. The Activity [11] was “inactive”, the Activity [12] was “inactive” and the Tm [13] was 53 °C. For the same molecule, the Activity [14] was “inactive”, the Activity [15] was “Active” and the Activity [16] was “inactive”.
